Several values for one entry are separate records, joined by “and”; a condition that tells them apart may be missing. Identical values can stand only once. Marks after values point to notes of the source that are not given here.
Key:
[1] = Phase 1 study: safety and tolerability; format: in vivo, human (Japanese patients with advanced solid tumors)
How it was run: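 Oral dosing was 240 mg BID on Days 1–7 (Cohort 1) or 160 mg BID on Days 1–14 (Cohort 2) of 28-day cycles, after a single dose on C0D1, using a rolling-6 escalation design. DLTs were assessed over Cycles 0 and 1. AEs were coded by MedDRA and graded by CTCAE v4.03. The TEAE window ran from first dose to 30 (+7) days after the last dose or discontinuation. Relatedness was judged by the investigator. Data were summarized descriptively for all patients who received ≥1 dose.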

[2] = test system: advanced solid malignancies; assay: Phase 1 study: antitumor activity; format: in vivo, human (Japanese patients); details: for Best overall response: Complete response / Best overall response: Partial response: confirmed; for Best overall response: Stable disease: maintained ≥ 7 weeks from Cycle 1 Day 1; for Median PFS: Kaplan-Meier, data cutoff May 25, 2023
How it was run: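 Oral twice-daily dosing on Days 1–7 of 28-day cycles, after a single oral dose on C0D1 (4-day Cycle 0). Tumors were imaged by CT or MRI at baseline, then by the same method every 8 weeks (±1 week) until progression, per RECIST 1.1. CR/PR needed confirmation ≥4 weeks later, and SD had to last ≥7 weeks from C1D1. ORR was limited to measurable disease, with Clopper-Pearson 95% CI; PFS by Kaplan–Meier.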

[3] = Phase 1 study: plasma pharmacokinetics, non-compartmental analysis; format: in vivo, human (Japanese patients); details: for tmax, Median (range) / Cmax / Vd/F / half-life: oral; for tmax, Median (range) / Cmax / Vd/F / half-life / Tmax: plasma; for Cmax / Vd/F / half-life / Tmax: human; for Vd/F: Arithmetic mean (SD); for half-life: t1/2, Arithmetic mean (SD); for Tmax: po, Median (range)
advanced solid tumors = details: monotherapy, cited from earlier work
[4] = cited from earlier work
[5] = test system: advanced gastric cancer, metastatic melanoma, non-small-cell lung cancer; details: in combination with durvalumab; phase 2 studies; cited from earlier work
[6] = Cohort 1 240 mg BID (n = 6), Any grade
[7] = Cohort 2 160 mg BID (n = 6), Any grade
[8] = Multiple-dose administration, Cohort 1 240 mg BID (n = 6)
[9] = Multiple-dose administration, Cohort 2 160 mg BID (n = 6)
[10] = Single-dose administration, Cohort 1 240 mg (n = 6)
[11] = Single-dose administration, Cohort 2 160 mg (n = 6)
[12] = 160 mg, Single-dose administration, Cohort 2 160 mg (n = 6)
[13] = 240 mg, Single-dose administration, Cohort 1 240 mg (n = 6)

SMILES: C[C@@H]1COCCN1c1cc(C2([S@](C)(=N)=O)CC2)nc(-c2cc[nH]c3nccc2-3)n1 [ceralasertib]
- Any DLT ([1]; Cohort 1 240 mg BID (n = 6)): 1 (16.7)* n (%)
- Any SAE ([1]; Cohort 1 240 mg BID (n = 6)): 0 n (%)
- Any SAE related to treatment ([1]; Cohort 1 240 mg BID (n = 6)): 0 n (%)
- Any SAE related to treatment, Grade ≥ 3 ([1]; Cohort 1 240 mg BID (n = 6)): 0 n (%)
- Any SAE, Grade ≥ 3 ([1]; Cohort 1 240 mg BID (n = 6)): 0 n (%)
- Any TEAE ([1]; Cohort 1 240 mg BID (n = 6)): 6 (100) n (%)
- Any TEAE leading to death ([1]; Cohort 1 240 mg BID (n = 6)): 0 n (%)
- Any TEAE leading to discontinuation of ceralasertib ([1]; Cohort 1 240 mg BID (n = 6)): 1 (16.7)* n (%)
- Any TEAE leading to discontinuation of ceralasertib, Related to treatment ([1]; Cohort 1 240 mg BID (n = 6)): 1 (16.7)* n (%)
- Any TEAE leading to dose interruption of ceralasertib ([1]; Cohort 1 240 mg BID (n = 6)): 0 n (%)
- Any TEAE leading to dose interruption of ceralasertib, Related to treatment ([1]; Cohort 1 240 mg BID (n = 6)): 0 n (%)
- Any TEAE leading to dose reduction of ceralasertib ([1]; Cohort 1 240 mg BID (n = 6)): 1 (16.7) n (%)
- Any TEAE leading to dose reduction of ceralasertib, Related to treatment ([1]; Cohort 1 240 mg BID (n = 6)): 1 (16.7) n (%)
- Any TEAE, Grade ≥ 3 ([1]; Cohort 1 240 mg BID (n = 6)): 1 (16.7)* n (%)
- Any TRAE ([1]; Cohort 1 240 mg BID (n = 6)): 5 (83.3) n (%)
- Any TRAE leading to death ([1]; Cohort 1 240 mg BID (n = 6)): 0 n (%)
- Any TRAE, Grade ≥ 3 ([1]; Cohort 1 240 mg BID (n = 6)): 1 (16.7)* n (%)
- TEAE: Anemia [1, 6]: 3 n (%)
- TEAE: Constipation [1, 6]: 2 n (%)
- TEAE: Nausea [1, 6]: 3 n (%)
- TEAE: Neutrophil count decreased [1, 6]: 2 n (%)
- TEAE: Platelet count decreased [1, 6]: 2 n (%)
- Any DLT ([1]; Cohort 2 160 mg BID (n = 6)): 1 (16.7)^† n (%)
- Any SAE ([1]; Cohort 2 160 mg BID (n = 6)): 2 (33.3) n (%)
- Any SAE related to treatment ([1]; Cohort 2 160 mg BID (n = 6)): 1 (16.7)^† n (%)
- Any SAE related to treatment, Grade ≥ 3 ([1]; Cohort 2 160 mg BID (n = 6)): 1 (16.7)^† n (%)
- Any SAE, Grade ≥ 3 ([1]; Cohort 2 160 mg BID (n = 6)): 2 (33.3) n (%)
- Any TEAE ([1]; Cohort 2 160 mg BID (n = 6)): 6 (100) n (%)
- Any TEAE leading to death ([1]; Cohort 2 160 mg BID (n = 6)): 0 n (%)
- Any TEAE leading to discontinuation of ceralasertib ([1]; Cohort 2 160 mg BID (n = 6)): 0 n (%)
- Any TEAE leading to discontinuation of ceralasertib, Related to treatment ([1]; Cohort 2 160 mg BID (n = 6)): 0 n (%)
- Any TEAE leading to dose interruption of ceralasertib ([1]; Cohort 2 160 mg BID (n = 6)): 1 (16.7)^† n (%)
- Any TEAE leading to dose interruption of ceralasertib, Related to treatment ([1]; Cohort 2 160 mg BID (n = 6)): 1 (16.7)^† n (%)
- Any TEAE leading to dose reduction of ceralasertib ([1]; Cohort 2 160 mg BID (n = 6)): 1 (16.7)^† n (%)
- Any TEAE leading to dose reduction of ceralasertib, Related to treatment ([1]; Cohort 2 160 mg BID (n = 6)): 1 (16.7)^† n (%)
- Any TEAE, Grade ≥ 3 ([1]; Cohort 2 160 mg BID (n = 6)): 2 (33.3) n (%)
- Any TRAE leading to death ([1]; Cohort 2 160 mg BID (n = 6)): 0 n (%)
- Any TRAE, Grade ≥ 3 ([1]; Cohort 2 160 mg BID (n = 6)): 1 (16.7)^† n (%)
- TEAE: Anemia [1, 7]: 4 n (%)
- TEAE: Nausea [1, 7]: 4 n (%)
- TEAE: Platelet count decreased [1, 7]: 4 n (%)
- TEAE: White blood cell count decreased [1, 7]: 3 n (%)
- Patients with grade ≥ 3 treatment-emergent adverse event ([1]; both cohorts, 12 patients treated): 3 patients
- Overall tolerability ([1]; monotherapy, both regimens): well tolerated with an acceptable safety profile
- Patients with low grade (grade ≤ 2) events only ([1]; of 12 patients enrolled): 9 patients
- Best overall response: Not evaluable ([2]; Cohort 1 240 mg BID (n = 6)): 1 (16.7) n (%)
- Best overall response: Not evaluable, No post-baseline assessment ([2]; Cohort 1 240 mg BID (n = 6)): 1 (16.7) n (%)
- Best overall response: Objective response ([2]; Cohort 1 240 mg BID (n = 6)): 0 n (%)
- Best overall response: Progressive disease ([2]; Cohort 1 240 mg BID (n = 6)): 3 n (%) and 3 (50.0) n (%)
- Best overall response: Complete response ([2]; Cohort 1 240 mg BID (n = 6)): 0 n (%)
- Best overall response: Partial response ([2]; Cohort 1 240 mg BID (n = 6)): 0 n (%)
- Best overall response: Stable disease ([2]; Cohort 1 240 mg BID (n = 6)): 2 n (%) and 2 (33.3) n (%)
- Median PFS ([2]; Cohort 1 240 mg BID): 2.1 months
- Best overall response: Not evaluable ([2]; Cohort 2 160 mg BID (n = 6)): 0 n (%)
- Best overall response: Not evaluable, No post-baseline assessment ([2]; Cohort 2 160 mg BID (n = 6)): 0 n (%)
- Best overall response: Objective response ([2]; Cohort 2 160 mg BID (n = 6)): 0 n (%)
- Best overall response: Progressive disease ([2]; Cohort 2 160 mg BID (n = 6)): 2 n (%) and 2 (33.3) n (%)
- Best overall response: Complete response ([2]; Cohort 2 160 mg BID (n = 6)): 0 n (%)
- Best overall response: Partial response ([2]; Cohort 2 160 mg BID (n = 6)): 0 n (%)
- Best overall response: Stable disease ([2]; Cohort 2 160 mg BID (n = 6)): 4 n (%) and 4 (66.7) n (%)
- Median PFS ([2]; Cohort 2 160 mg BID): 3.3 months
- Patients with best objective response of stable disease ([2]; both cohorts in total, 12 patients): 6 patients
- AUCss, Geometric mean (CV%) [3, 8]: 94,970 (20.38) ng x h/mL
- AUCss,last, Geometric mean (CV%) [3, 8]: 92,140 (20.55) ng x h/mL
- CLss/F, Arithmetic mean (SD) [3, 8]: 2.568 (0.4725) L/h
- Css,max, Geometric mean (CV%) [3, 8]: 11,970 (16.26) ng/mL
- tss,max, Median (range) ([3]; Multiple-dose administration, Cohort 1 240 mg BID (n = 6), Cycle 1 Day 7): 1.97 (0.95–2.83) h
- AUCss, Geometric mean (CV%) [3, 9]: 57,400 (17.41) ng x h/mL
- AUCss,last, Geometric mean (CV%) [3, 9]: 56,020 (17.05) ng x h/mL
- CLss/F, Arithmetic mean (SD) [3, 9]: 2.822 (0.4864) L/h
- Css,max, Geometric mean (CV%) [3, 9]: 8132 (16.01) ng/mL
- tss,max, Median (range) ([3]; Multiple-dose administration, Cohort 2 160 mg BID (n = 6), Cycle 1 Day 8): 1.87 (0.52–2.92) h
- AUC(0–12), Geometric mean (CV%) [3, 10]: 54,260 (12.8) ng x h/mL
- AUCinf, Geometric mean (CV%) [3, 10]: 102,800 (20.67) ng x h/mL
- AUClast, Geometric mean (CV%) [3, 10]: 100,700 (19.14) ng x h/mL
- CL/F, Arithmetic mean (SD) [3, 10]: 2.4 L/h and 2.375 (0.4926) L/h
- Vz/F, Arithmetic mean (SD) [3, 10]: 40.47 (7.307) L
- t1/2, Arithmetic mean (SD) [3, 10]: 12.24 (3.472) h
- tmax, Median (range) [3, 10]: 2.04 (1.98–3.97) h
- AUC(0–12), Geometric mean (CV%) [3, 11]: 39,160 (16.33) ng x h/mL
- AUCinf, Geometric mean (CV%) [3, 11]: 71,440 (29.19) ng x h/mL
- AUClast, Geometric mean (CV%) [3, 11]: 69,120 (25.54) ng x h/mL
- CL/F, Arithmetic mean (SD) [3, 11]: 2.3 L/h and 2.318 (0.6707) L/h
- Vz/F, Arithmetic mean (SD) [3, 11]: 43.03 (8.284) L
- tmax, Median (range) [3, 11]: 1.92 (0.85–2.13) h
- Cmax ([3]; 160 mg): 6550 ng/mL
- Vd/F ([3]; 160 mg, Vss/F, Multiple-dose administration, Cohort 2 160 mg BID (n = 6)): 35.3 L
- half-life [3, 12]: 13.9 h
- Cmax ([3]; 240 mg): 7670 ng/mL
- Vd/F ([3]; 240 mg, Vss/F, Multiple-dose administration, Cohort 1 240 mg BID (n = 6)): 33.8 L
- Vd/F ([3]; 240 mg, Vz/F, Single-dose administration, Cohort 1 240 mg (n = 6)): 40.5 L
- half-life [3, 13]: 12.2 h
- Tmax [3, 12]: 1.9 h
- Tmax [3, 13]: 2 h
- Accumulation of ceralasertib in plasma ([3]; multiple administrations at 160 mg or 240 mg): up to 1.8 fold
- Arithmetic mean TCP ([3]; range across both cohorts, multiple dosing): 0.82–0.94
- Dose proportionality of exposure ([3]; single and multiple dosing, 160 mg and 240 mg): A trend suggesting a dose-proportional increase in exposure
- Disease control (evaluable patients) (advanced solid tumors; 39 of 66 evaluable patients): 59%
- Confirmed partial response (advanced solid tumors; 66 evaluable patients): 5 n
- Stable disease or unconfirmed PR (advanced solid tumors; 66 evaluable patients): 34 n
- Median tmax ([4]; Caucasian patients, PATRIOT study): 0.5 to 4 h
- Mean t1/2 after single dosing ([4]; PATRIOT studies, at higher doses): 11.2 to 12.8 h
- Objective response rates (ORR) [5]: 14 to 31%
